Data: ChEMBL document CHEMBL3784974, “Design and Structural Characterization of Potent and Selective Inhibitors of Phosphatidylinositol 4 Kinase IIIβ” (J Med Chem, 2016)

Columns and labels:
[1] = biological target: Phosphatidylinositol 4,5-bisphosphate 3-kinase catalytic subunit alpha isoform (Homo sapiens, UniProt P42336); test: Inhibition of N-terminal histidine6-tagged recombinant human full length PI3Kalpha expressed in baculovirus infected Sf21 insect cells preincubated for 15 mins followed by addition of cold ATP/gamma32P-ATP measured after 15 mins
Phosphatidylinositol 4,5-bisphosphate 3-kinase catalytic subunit alpha isoform, sequence (P42336 whole entry, canonical isoform): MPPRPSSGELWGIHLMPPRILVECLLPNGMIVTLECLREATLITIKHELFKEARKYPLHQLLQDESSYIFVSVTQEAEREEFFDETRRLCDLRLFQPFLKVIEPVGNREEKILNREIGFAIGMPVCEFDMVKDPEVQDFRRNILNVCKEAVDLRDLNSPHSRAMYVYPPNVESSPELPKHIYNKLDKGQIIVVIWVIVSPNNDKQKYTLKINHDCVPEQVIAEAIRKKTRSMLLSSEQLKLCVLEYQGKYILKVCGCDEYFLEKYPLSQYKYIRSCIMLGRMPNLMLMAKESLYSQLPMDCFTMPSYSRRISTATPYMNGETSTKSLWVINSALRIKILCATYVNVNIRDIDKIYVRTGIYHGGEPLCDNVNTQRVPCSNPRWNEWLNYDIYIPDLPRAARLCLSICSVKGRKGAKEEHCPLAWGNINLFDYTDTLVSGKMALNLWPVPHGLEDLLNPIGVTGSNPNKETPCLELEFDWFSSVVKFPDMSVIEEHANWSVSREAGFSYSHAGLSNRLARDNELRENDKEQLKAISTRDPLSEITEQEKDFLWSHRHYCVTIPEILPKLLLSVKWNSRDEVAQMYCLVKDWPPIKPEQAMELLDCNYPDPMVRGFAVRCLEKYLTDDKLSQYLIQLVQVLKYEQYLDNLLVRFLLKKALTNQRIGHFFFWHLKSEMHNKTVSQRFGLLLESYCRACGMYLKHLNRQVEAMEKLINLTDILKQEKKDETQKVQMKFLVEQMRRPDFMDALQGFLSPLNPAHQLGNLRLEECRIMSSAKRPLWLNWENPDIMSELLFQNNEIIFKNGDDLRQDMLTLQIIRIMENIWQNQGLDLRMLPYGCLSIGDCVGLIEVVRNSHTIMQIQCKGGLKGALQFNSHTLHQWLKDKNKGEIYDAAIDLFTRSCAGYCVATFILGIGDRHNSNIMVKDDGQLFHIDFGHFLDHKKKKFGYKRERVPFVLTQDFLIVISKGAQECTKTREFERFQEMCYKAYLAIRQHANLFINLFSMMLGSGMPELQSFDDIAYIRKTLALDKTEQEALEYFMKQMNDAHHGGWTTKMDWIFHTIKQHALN
Method in brief: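 Radiometric membrane-capture lipid kinase assay. Enzyme premixed with PIP2:DOPS:DOPC vesicles and BSA. Inhibitor diluted in 10% DMSO/kinase buffer, preincubated 15 min, then cold ATP plus γ32P-ATP added and run 15 min. Final conditions: 50mM HEPES pH 7.5, 100mM NaCl, 0.03% CHAPS, 10mM MgCl2, 1mM EGTA, 2mM DTT, 3.3nM PI3Kα, 80µM PIP2, 500ng/µL BSA, 2% DMSO, 10µM ATP, 2uCi γ32P-ATP. Product spotted onto nitrocellulose, washed in 1M NaCl/1% phosphoric acid, phosphorimaged.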

[2] = biological target: Phosphatidylinositol 3-kinase catalytic subunit type 3 (Homo sapiens, UniProt Q8NEB9); test: Inhibition of GST-tagged recombinant human full length VPS34 expressed in baculovirus preincubated for 15 mins followed by addition of cold ATP/gamma32P-ATP measured after 1 hr in presence of MnCl2
Phosphatidylinositol 3-kinase catalytic subunit type 3, sequence (Q8NEB9 whole entry): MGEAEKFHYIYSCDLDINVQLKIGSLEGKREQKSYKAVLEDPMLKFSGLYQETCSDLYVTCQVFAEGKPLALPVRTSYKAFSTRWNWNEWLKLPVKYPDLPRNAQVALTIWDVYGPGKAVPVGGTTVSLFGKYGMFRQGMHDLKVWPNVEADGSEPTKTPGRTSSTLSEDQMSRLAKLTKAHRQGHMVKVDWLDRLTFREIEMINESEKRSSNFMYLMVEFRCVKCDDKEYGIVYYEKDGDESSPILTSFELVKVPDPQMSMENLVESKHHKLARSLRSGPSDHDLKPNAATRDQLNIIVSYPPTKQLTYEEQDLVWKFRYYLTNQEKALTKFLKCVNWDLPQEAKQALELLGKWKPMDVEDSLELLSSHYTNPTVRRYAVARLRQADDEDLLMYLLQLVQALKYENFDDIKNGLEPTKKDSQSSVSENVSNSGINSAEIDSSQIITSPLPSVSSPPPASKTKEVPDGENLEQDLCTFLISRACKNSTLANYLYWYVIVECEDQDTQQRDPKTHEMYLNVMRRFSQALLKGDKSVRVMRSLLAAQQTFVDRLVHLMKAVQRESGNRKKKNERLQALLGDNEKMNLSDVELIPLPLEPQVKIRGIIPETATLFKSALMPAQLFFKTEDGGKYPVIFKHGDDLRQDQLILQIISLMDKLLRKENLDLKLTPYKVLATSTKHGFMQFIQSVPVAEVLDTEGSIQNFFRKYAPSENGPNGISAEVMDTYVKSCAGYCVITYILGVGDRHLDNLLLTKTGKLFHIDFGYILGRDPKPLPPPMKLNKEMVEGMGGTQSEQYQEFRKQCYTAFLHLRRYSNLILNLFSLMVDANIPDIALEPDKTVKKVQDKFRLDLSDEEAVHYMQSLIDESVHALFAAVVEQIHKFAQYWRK
Method in brief: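 Radiometric membrane-capture assay, 10 nM purchased vps34, 15 min preincubation with inhibitor, then 1 h reaction. Final: 50 mM HEPES pH 7.5, 0.1% CHAPS, 2mM MnCl2, 1 mM EGTA, 2 mM DTT, 100 µM PI in PI:DOPS:DOPC, 500 ng/µL BSA, 2% DMSO, 10 µM ATP, 2.5 uCi γ32P-ATP; spots washed, phosphorimaged.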

[3] = biological target: Phosphatidylinositol 4-kinase type 2-beta (Homo sapiens) (UniProt Q8TCG2); test: Inhibition of flag-tagged recombinant PI4K2beta (unknown origin) transfected in HEK293T cells upto 20 uM preincubated for 15 mins followed by addition of cold ATP/gamma32P-ATP measured after 25 mins; type: cell-based; conditions: HEK-293T
Phosphatidylinositol 4-kinase type 2-beta (Homo sapiens), sequence (Q8TCG2 whole entry): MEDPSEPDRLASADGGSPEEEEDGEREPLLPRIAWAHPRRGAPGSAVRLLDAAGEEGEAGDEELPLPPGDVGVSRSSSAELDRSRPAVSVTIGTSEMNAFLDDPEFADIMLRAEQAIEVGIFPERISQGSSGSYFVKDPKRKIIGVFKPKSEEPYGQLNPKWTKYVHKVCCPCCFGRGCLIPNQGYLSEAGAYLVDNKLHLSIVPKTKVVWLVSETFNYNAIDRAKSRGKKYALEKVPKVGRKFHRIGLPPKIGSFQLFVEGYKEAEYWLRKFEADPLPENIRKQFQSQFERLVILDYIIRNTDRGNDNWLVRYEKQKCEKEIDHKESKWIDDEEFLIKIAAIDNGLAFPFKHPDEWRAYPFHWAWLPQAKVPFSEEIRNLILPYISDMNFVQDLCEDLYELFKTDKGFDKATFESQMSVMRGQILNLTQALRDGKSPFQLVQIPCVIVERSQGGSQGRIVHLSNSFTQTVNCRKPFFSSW
Method in brief: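 Enzymes cloned from DNASU plasmids, FLAG-tagged, transfected into HEK293T and FLAG-immunoprecipitated, eluted with FLAG peptide. 15 min inhibitor preincubation, 25 min reaction in 20 mM Bis-Tris propane pH 7.5, 10 mM MgCl2, 0.075 mM Triton X-100, 0.5 mM EGTA, 1 mM DTT, 100 µM PI, 500 ng/µL BSA, 2% DMSO, 10 µM ATP, 2 uCi γ32P-ATP; phosphorimaging.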

Hepatitis C virus = test: Antiviral activity against HCV genotype 2a J6/JFH1 infected in human Huh7.5 cells after 3 days by gaussia luciferase assay; type: functional, organism-based, Hepacivirus hominis; conditions: subtype 2a J6/JFH1, Huh-7, 72 h
Method in brief: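 Huh7.5 cells stably infected with J6/JFH1-GLuc, kept in DMEM/10% FBS, glutamine, NEAA, pen/strep at 37 °C, 5% CO2. 10,000 cells/well; serially diluted compound added 1 h after plating; 3-day incubation. Replication read as Gaussia luciferase activity in supernatant; viability by Presto Blue.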

[4] = biological target: T1, Phosphatidylinositol 3-kinase C2 domain-containing subunit gamma (Homo sapiens, UniProt O75747); test: Inhibition of N-terminal GST-tagged recombinant human full length PI3KC2gamma expressed in baculovirus infected Sf21 insect cells preincubated for 15 mins followed by addition of cold ATP/gamma32P-ATP measured after 15 mins
T1 sequence (O75747 whole entry): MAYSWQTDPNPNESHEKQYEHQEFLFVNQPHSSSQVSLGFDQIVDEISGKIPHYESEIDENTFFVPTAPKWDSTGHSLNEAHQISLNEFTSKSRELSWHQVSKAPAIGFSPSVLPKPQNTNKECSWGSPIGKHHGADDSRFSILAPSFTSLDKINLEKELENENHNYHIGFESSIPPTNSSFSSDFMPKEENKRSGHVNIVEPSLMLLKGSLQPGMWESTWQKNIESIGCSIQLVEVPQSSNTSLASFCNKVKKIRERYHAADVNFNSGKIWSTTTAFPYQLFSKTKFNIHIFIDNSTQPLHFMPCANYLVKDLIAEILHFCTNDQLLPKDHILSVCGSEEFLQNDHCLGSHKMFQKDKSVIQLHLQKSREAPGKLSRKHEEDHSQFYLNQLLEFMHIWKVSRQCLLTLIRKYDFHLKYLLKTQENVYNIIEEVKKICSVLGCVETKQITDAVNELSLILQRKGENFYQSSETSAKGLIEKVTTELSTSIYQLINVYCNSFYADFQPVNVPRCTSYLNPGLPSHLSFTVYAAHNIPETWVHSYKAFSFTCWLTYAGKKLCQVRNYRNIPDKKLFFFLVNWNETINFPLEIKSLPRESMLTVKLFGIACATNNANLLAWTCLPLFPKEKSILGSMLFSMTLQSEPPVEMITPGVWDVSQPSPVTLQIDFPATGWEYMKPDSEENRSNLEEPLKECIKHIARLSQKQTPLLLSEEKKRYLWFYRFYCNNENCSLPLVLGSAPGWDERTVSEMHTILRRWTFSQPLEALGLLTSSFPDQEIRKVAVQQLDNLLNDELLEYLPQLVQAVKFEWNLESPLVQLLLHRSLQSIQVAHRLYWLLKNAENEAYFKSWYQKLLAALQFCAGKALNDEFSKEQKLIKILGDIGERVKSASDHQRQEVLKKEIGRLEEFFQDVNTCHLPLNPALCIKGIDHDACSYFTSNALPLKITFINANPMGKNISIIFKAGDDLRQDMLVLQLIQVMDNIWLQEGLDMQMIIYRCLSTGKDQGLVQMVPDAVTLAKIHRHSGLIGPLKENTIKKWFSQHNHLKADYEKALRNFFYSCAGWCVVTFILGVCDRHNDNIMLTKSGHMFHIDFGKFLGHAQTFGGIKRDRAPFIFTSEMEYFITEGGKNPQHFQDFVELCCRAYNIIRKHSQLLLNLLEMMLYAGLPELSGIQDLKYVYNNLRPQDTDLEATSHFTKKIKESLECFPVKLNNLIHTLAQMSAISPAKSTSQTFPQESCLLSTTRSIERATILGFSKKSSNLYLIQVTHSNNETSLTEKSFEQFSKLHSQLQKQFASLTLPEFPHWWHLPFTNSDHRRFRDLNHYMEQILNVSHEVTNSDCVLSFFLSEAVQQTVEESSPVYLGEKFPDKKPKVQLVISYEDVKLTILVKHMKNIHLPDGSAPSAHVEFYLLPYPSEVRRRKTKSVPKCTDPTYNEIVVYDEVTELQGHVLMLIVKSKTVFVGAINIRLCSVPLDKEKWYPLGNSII
Method in brief: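 1 nM PI3KC2γ, 15 min inhibitor preincubation, 15 min reaction. Final: 50 mM HEPES pH 7.5, 100 mM NaCl, 0.03% CHAPS, 10 mM MgCl2, 1 mM EGTA, 2 mM DTT, 100 µM PI (PI:DOPS:DOPC), 500 ng/µL BSA, 2% DMSO, 10 µM ATP, 2 uCi γ32P-ATP. Nitrocellulose capture, phosphorimaging.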

Question: Which results are given for COc1ccc(-c2sc(NC(=O)C3CCCC3)nc2C)cc1S(=O)(=O)Nc1ccc(O)cc1?
Answer: IC50 [1]: 2000 nM; IC50 [2]: > 20000 nM; inhibition [3]: < 50%; IC50 (Hepatitis C virus): 630 nM; IC50 [4]: 1000 nM

Question: How did the IC50 [1] turn out when COc1ccc(-c2sc(NC(=O)C(C)(C)C)nc2C)cc1S(=O)(=O)Nc1ccc(O)cc1 was run?
Answer: 10000 nM

Question: And the IC50 [2]?
Answer: > 20000 nM

Question: What about the inhibition [3] of the same compound?
Answer: < 20%

Question: And the IC50 (Hepatitis C virus)?
Answer: 1300 nM

Question: What about the IC50 [4] of the same compound?
Answer: 1000 nM
